From PubChem
Only some compounds are listed: those with a hit (about 2.2% of all), similar ones and a draw of the others.
PMI act = phosphomannose isomerase (human) activation. AID 1214. 190,000 compounds, 0.005% hits. purified human PMI, coupled resazurin fluorescence, 20 min; stronger effect = higher value; 1 = vehicle control, 0 substrate-free wells. activation factor at 20 µM;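 active = activation factor of 2 or more at 20 µM, relative to plate controls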
Target sequence (P34949 whole entry, looked up): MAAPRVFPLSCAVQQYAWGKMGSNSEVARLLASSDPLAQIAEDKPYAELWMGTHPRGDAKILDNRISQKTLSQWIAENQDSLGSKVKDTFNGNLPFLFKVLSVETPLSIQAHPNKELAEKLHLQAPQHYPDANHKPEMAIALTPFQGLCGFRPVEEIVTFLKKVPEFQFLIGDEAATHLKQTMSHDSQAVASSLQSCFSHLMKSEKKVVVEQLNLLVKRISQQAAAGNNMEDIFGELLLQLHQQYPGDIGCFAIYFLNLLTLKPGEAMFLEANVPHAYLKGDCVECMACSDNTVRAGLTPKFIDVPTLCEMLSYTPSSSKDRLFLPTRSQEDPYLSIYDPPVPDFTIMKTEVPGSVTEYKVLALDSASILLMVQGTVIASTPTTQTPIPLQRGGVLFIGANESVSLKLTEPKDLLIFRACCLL
ROMK mod = human ROMK K+ channel modulation, primary screen. AID 1918. Tet-inducible ROMK, thallium flux fluorescence; actives lie on both sides. B-score at 10 µM. 130,000 compounds, 2% hits. P48048;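 active = signal ratio slope over the read window, or its plate-corrected B-score, at least 3 SD from the plate mean, either direction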;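 note: B-score of the F/F0 ratio slope over 7 to 12 s after thallium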
Diaph inh CS = inhibits diaphorase or chemically oxidizes, flagging diaphorase assay artifacts. diaphorase resazurin-to-resorufin fluorescence, NADH, 16 min; bacterial (C. kluyveri) enzyme, not human. inhibition, % at 20 µM. 190,000 compounds, 0.69% hits. AID 1217;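 active = primary screen inhibition at 20 µM above a set limit, cut at about 50% in these data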
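Benchmarks: positive control wells lacking NADH, neutral wells with DMSO only. System: bacterial diaphorase enzyme (C. kluyveri). Input: 0.14 U/mL diaphorase, enzyme working solution. Detection: resorufin fluorescence, excitation 544 nm, emission 590 nm. Times: 16-min room-temperature incubation before reading.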
Diaphorase act = activates diaphorase or chemically reduces, flagging diaphorase assay artifacts; 190,000 compounds, 0.005% hits; Diaphorase/resazurin coupled assay, resorufin fluorescence, 16 min; stronger effect = higher value; 1 = vehicle wells, 0 = NADH-free wells; AID 1229; activation factor at 20 µM;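 active = diaphorase activity raised at least twofold by the compound at 20 µM; inactive = activation factor below 2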
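Assay system: bacterial diaphorase enzyme (C. kluyveri) / Input: enzyme 0.07 U/mL final / Medium: 50 mM HEPES pH 7.4 with 4.542 mM MgCl2, 0.005% Tween 20 / Doses: single compound dose of 20 µM, 1% DMSO final / Incubation: 16 min enzyme reaction, ambient temperature / Signal: fluorescence, excitation 544 nm and emission 590 nm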
PMI act hi M6P = PMI (human) activation, high substrate; coupled PMI enzyme assay, resazurin fluorescence, 20 min; stronger effect = higher value; 1 = untreated enzyme, 0 = substrate-free blank; 190,000 compounds, 0.34% hits; activation factor at 20 µM; P34949; AID 1216;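 active = activation factor of 2 or more at 20 µM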
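Test system: human PMI in coupled enzyme assay; Input: PMI at 15 ng/mL final; Medium: HEPES buffer, pH 7.4; Schedule: 20 min incubation at room temperature; Technique: resorufin fluorescence at Ex 544/Em 590 nm; Compound: 20 µM single dose; Probe or stimulus: Near-saturating mannose-6-phosphate, 1.0 mM.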
G6PDH CS = inhibits Leuconostoc G6PDH, flagging false hits in G6PDH-based assays; Purified L. mesenteroides G6PDH, diaphorase/resazurin coupled fluorescence, 45 min; AID 1020; inhibition, % at 5 µM; 200,000 compounds, 0.12% hits; in the data active = inhibition above about 50%
ROMK hit retest = retested hit modulating human ROMK potassium channel; shares compounds with ROMK mod; ROMK thallium flux, fluorescence ratio; stronger effect = lower value; normalized thallium flux (F/F0 slope) at 10 µM; 3,000 compounds, 54% hits; AID 1917;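 active = Flux at 10 µM at least 3 SD below or above vehicle control mean in one or both replicates; inconclusive = no clear call, values can overlap the other calls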
A number is an active result; - = inactive; ? = inconclusive; . = not tested or not shown.

SMILES	PMI act	ROMK mod	Diaph inh CS	Diaphorase act	PMI act hi M6P	G6PDH CS	ROMK hit retest
O=C(Nc1nc(-c2ccccc2)c(C(=O)c2ccccc2)s1)c1ccc(S(=O)(=O)N2CCCC2)cc1	-	.	-	-	-	-	.
Cc1cccc(Oc2ccc(NC(=O)c3ccccc3C(=O)O)cc2)c1C	-	1.61	-	-	-	-	-
COc1ccccc1/C=N/NC(=O)C(=O)NCc1cccnc1	-	-	-	-	-	-	.
COc1cc(C(=O)Nc2nc(C)c(Cc3ccc4c(c3)OCO4)s2)cc(OC)c1OC	-	2.6	-	-	-	-	0.11
COc1ccc(OC)c(-c2cc(C(=O)Nc3c(C)nn(Cc4ccc(Cl)cc4)c3C)no2)c1	-	-2.6	-	-	-	-	0.065
CC(=O)Nc1ccc(S(=O)(=O)N2CCN(Cc3ccncc3)CC2)cc1	-	-	-	-	-	-	.
CCC1CCCCN1C(=O)Nc1cc(Cl)ccc1OC (centres undefined)	-	-	-	-	-	-	.
CCN(c1ccccc1)S(=O)(=O)c1ccc(OC)c(NC(=O)CNCCc2ccccc2)c1	-	-6.6	-	-	-	-	0.05
NCCCCC(NC(=O)C1CCCN1C(=O)C1CSSCC(N)C(=O)NC(Cc2ccc(O)cc2)C(=O)NC(Cc2ccccc2)C(=O)NC(CCC(N)=O)C(=O)NC(CC(N)=O)C(=O)N1)C(=O)NCC(N)=O (centres undefined)	-	-	-	-	-	-	.
Cc1cc(C)nc(NC(=O)CSc2nccc(C)n2)n1	-	2.8	-	-	-	-	-
O=C(CNS(=O)(=O)c1ccc(Br)s1)NC1CCCc2ccccc21 (centres undefined)	-	-3.81	-	-	-	-	0.0668
CNC(=S)c1cc(C(C)(C)C)c(O)c(C(C)(C)C)c1	.	-	.	.	.	.	.
CCOC(=O)C1=C(O)C(=O)N(c2ccc(S(N)(=O)=O)cc2)C1c1ccc(Cl)cc1 (centres undefined)	-	.	-	-	-	-	.
O=C(Oc1cccc2cccnc12)c1ccco1	-	-	-	-	-	-	.
O=C(Nc1ccccc1)c1nccn1Cc1ccc(F)cc1	-	-	-	-	-	-	.
Cc1cc(N2CCN(c3ccc([N+](=O)[O-])c4cccnc34)CC2)c2ccccc2n1	-	-2.6	-	-	-	-	0.062
CC(C)c1nc(SCC(=O)Nc2c[nH]c(=O)[nH]c2=O)c2cnn(-c3ccccc3)c2n1	-	0.42	-	-	-	-	-
Cc1ccc(C2=NOC(=O)/C2=C\c2ccc(C)o2)cc1	.	-3.74	.	.	.	.	0.0392
O=C1CCN(S(=O)(=O)c2cccs2)c2ccc(C(F)(F)F)cc2N1	-	-	-	-	-	-	.
C1CN(c2nc3nonc3nc2N2C[C@H]3CC[C@H]2C3)CCS1	-	1.4	-	-	-	-	-
O=C(Cc1csc(NC(=O)c2ccc(F)cc2)n1)NO	-	-	-	-	-	-	.
Cc1ccc(Cn2nnc3c(=O)n(CC(=O)NCc4ccccc4)cnc32)cc1	-	2.3	-	-	-	-	-
S=c1[nH]nc(COc2ccc(Cl)cc2)n1Cc1ccco1	-	-	-	-	-	-	.
CO/N=C/C(=N\Nc1cc(OC)cc(OC)c1)C(=O)c1ccccc1	-	-	-	-	-	-	.
O=c1oc2ccc(Cl)cc2nc1/C=C(\O)c1ccco1	.	-	.	.	.	.	.
CC(=O)Nc1ccc(S(=O)(=O)N2c3ccccc3C(C)=CC2(C)C)cc1	-	2.1	-	-	-	-	-
N#C/C(=C\c1ccc(N2CCOCC2)o1)C(=O)NCC1CCCO1 (centres undefined)	-	-4.2	-	-	-	-	0.038
CC(C)c1ccc(/C=N/NC(=O)c2cccc(S(=O)(=O)N3CCOCC3)c2)cc1	-	0.8	-	-	-	-	-
